In ChEMBL document CHEMBL3526063, “Metabolism and pharmacokinetics of JM6 in mice: JM6 is not a prodrug for Ro-61-8048” (Drug Metab Dispos, 2012):

Columns and labels:
[1] = Tmax in C57BL/6N mouse treated with JM6 (containing <0.4% Ro-61-8048) at 9.5 mg/kg, po and Ro-61-8048 at 0.05 mg/kg, po drugs administered via gavage by LC-MS/MS analysis; assay type: ADME, organism-based; details: in vivo, in the assay text read “0.5 mg/kg” for “0.05 mg/kg”
How it was run: (§1)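 Male C57BL/6N mice dosed by oral gavage (10 mL/kg) as fine suspensions in 10% hydroxypropyl-β-cyclodextrin in 50 mM phosphate buffer pH 7; dose formulations verified by LC-MS/MS. Plasma analysed by LC-MS/MS; composite non-compartmental parameters from mean concentrations (n=3 per time point), C0 set to zero. %F = dose-normalised po AUCinf over dose-normalised iv AUCinf, only within linear range.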

MDR1 [2] = assay: Efflux ratio of permeability from basolateral to apical side over apical to basolateral side in MDCK2-MDR1 cells at 10 uM after 1 hr by LC-MS/MS analysis; assay type: ADME, cell-based, Canis lupus familiaris; details: dog, MDCK-MDR1
How it was run: (§2)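 MDCKII wild-type and MDR1 cells grown on Transwells 3 days at 2×10^5 cells/well. Compound 10 μM in HBSS with 25 mM HEPES pH 7.4, added apical or basolateral in duplicate, 1 h at 37 °C. Lucifer Yellow monitored monolayer integrity; wells above 100 nm/s rejected. Both chambers sampled, LC-MS/MS; Papp A>B and B>A, ratio B>A:A>B.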

[3] = Efflux ratio of permeability from basolateral to apical side over apical to basolateral side in MDCK2 cells at 10 uM after 1 hr by LC-MS/MS analysis; assay type: ADME, cell-based, Canis lupus familiaris, MDCK-II; details: dog; how it was run: as §2
[4] = AUC(infinity) in C57BL/6N mouse treated with JM6 (containing <0.4% Ro-61-8048) at 9 mg/kg, po and Ro-61-8048 at 1 mg/kg, po drugs administered via gavage by LC-MS/MS analysis; assay type: ADME, organism-based; design: dose 9 mg/kg, time infinity, route oral; details: plasma
How it was run: (§3)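 Male C57BL/6N mice were dosed by oral gavage at 10 mL/kg with a fine suspension in 10% hydroxypropyl-β-cyclodextrin in 50 mM phosphate buffer, pH 7. Plasma was taken at non-serial time points (n=3 per time point), extracted with 0.1% formic acid in acetonitrile containing diclofenac as internal standard, and quantified by UPLC-MS/MS. Composite non-compartmental parameters came from mean concentrations; AUClast by linear trapezoid, kel from at least three terminal points.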

[5] = biological target: Kynurenine 3-monooxygenase (Rattus norvegicus, UniProt O88867); assay: Inhibition of Wistar rat KMO assessed as 3-hydroxykynurenine formation preincubated for 5 mins using 100 uM kynurenine as substrate by LC-MS/MS analysis
Sequence of Kynurenine 3-monooxygenase (Rattus norvegicus, UniProt O88867) (O88867 whole entry): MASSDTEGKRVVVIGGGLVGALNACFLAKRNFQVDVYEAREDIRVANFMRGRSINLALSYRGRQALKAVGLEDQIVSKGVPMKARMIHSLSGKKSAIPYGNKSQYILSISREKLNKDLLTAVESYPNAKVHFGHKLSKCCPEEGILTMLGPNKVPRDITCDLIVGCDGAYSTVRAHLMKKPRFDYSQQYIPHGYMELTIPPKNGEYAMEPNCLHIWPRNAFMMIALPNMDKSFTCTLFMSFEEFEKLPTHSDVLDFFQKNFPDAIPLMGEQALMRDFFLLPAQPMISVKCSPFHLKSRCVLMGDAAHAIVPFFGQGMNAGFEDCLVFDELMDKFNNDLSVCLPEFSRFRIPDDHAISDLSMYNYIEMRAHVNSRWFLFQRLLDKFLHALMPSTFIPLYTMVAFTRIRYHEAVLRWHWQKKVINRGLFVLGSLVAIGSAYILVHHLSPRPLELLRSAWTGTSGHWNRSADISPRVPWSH
How it was run: (§4)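 Liver mitochondrial KMO preparation (mouse C57 BL/6J, rat Wistar, human) at 0.3 mg protein/mL in 100 mM potassium phosphate pH 7.4 with 200 µM NADPH, 0.4 U/mL G6PDH, 3 mM glucose 6-phosphate. Compound pre-incubated 5 min at 25°C, then 100 µM kynurenine added; 40 min (rodent) or 60 min (human). Stopped with TCA; 3-hydroxykynurenine by LC-MS/MS. IC50 from 8-point 3-fold dilutions (top 3 or 30 µM), triplicates, n≥2 runs.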

[6] = Half life in C57BL/6N mouse treated with JM6 (containing <0.4% Ro-61-8048) at 9 mg/kg, po and Ro-61-8048 at 1 mg/kg, po drugs administered via gavage by LC-MS/MS analysis; assay type: ADME, organism-based; details: in vivo; how it was run: as §3
MDR1 [7] = assay: Apparent permeability from apical to basolateral side in MDCK2-MDR1 cells at 10 uM after 1 hr by LC-MS/MS analysis; assay type: ADME, cell-based, Canis lupus familiaris, MDCK-II; details: dog, MDCK-MDR1
How it was run: (§5)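 MDCKII wild-type or MDR1 monolayers were grown 3 days on Transwells after seeding at 2×10^5 cells/well. Compound at 10 µM in HBSS with 25 mM HEPES, pH 7.4, was added apically or basolaterally in duplicate, with Lucifer Yellow as an integrity marker (wells above 100 nm/s rejected).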

[8] = Tmax in C57BL/6N mouse treated with JM6 (containing <0.4% Ro-61-8048) at 10 mg/kg, po and Ro-61-8048 at 0.05 mg/kg, po drugs administered via gavage by LC-MS/MS analysis; assay type: ADME, organism-based; details: in vivo; how it was run: as §1
[9] = Hepatic extraction ratio in human Hepatocyte at 1 uM after 10 to 90 mins by LC-MS/MS analysis; assay type: ADME, cell-based; details: hepatocytes, read-out: ERH
Mus musculus [10] = assay: Dose normalised AUC in C57BL/6N mouse treated with JM6 (containing <0.4% Ro-61-8048) at 10 mg/kg, po and Ro-61-8048 at 0.05 mg/kg, po drugs administered via gavage by LC-MS/MS analysis; assay type: ADME, organism-based; details: in vivo; how it was run: as §3
[11] = Cmax in C57BL/6N mouse treated with JM6 (containing <0.4% Ro-61-8048) at 9 mg/kg, po and Ro-61-8048 at 1 mg/kg, po drugs administered via gavage by LC-MS/MS analysis; assay type: ADME, organism-based; design: dose 9 mg/kg, route oral; details: in vivo; how it was run: as §3
[12] = biological target: Kynurenine 3-monooxygenase (Mus musculus, UniProt Q91WN4); assay: Inhibition of C57BL/6J mouse KMO assessed as 3-hydroxykynurenine formation preincubated for 5 mins using 100 uM kynurenine as substrate by LC-MS/MS analysis; how it was run: as §4
Sequence of Kynurenine 3-monooxygenase (Mus musculus, UniProt Q91WN4) (Q91WN4 whole entry): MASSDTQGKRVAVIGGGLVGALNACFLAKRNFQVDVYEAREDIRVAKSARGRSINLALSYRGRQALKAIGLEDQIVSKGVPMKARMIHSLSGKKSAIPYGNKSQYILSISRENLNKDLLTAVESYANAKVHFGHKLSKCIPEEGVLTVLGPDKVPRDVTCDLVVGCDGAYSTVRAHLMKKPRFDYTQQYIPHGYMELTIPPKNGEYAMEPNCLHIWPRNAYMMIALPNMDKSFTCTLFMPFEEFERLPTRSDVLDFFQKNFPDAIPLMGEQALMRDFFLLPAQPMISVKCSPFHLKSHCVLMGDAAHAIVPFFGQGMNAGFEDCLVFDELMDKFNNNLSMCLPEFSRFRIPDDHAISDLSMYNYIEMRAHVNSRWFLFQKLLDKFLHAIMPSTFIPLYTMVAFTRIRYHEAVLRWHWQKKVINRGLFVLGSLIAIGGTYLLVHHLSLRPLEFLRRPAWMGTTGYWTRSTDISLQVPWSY

[13] = Apparent permeability from basolateral to apical side in MDCK2 cells at 10 uM after 1 hr by LC-MS/MS analysis; assay type: ADME, cell-based, Canis lupus familiaris, MDCK-II; details: dog; how it was run: as §5
[14] = AUClast in C57BL/6N mouse treated with JM6 (containing <0.4% Ro-61-8048) at 9 mg/kg, po and Ro-61-8048 at 1 mg/kg, po drugs administered via gavage by LC-MS/MS analysis; assay type: ADME, organism-based; design: dose 9 mg/kg, time 0 - last, route oral; details: plasma; how it was run: as §3
Mus musculus [15] = assay: Dose normalised Cmax in C57BL/6N mouse treated with JM6 (containing <0.4% Ro-61-8048) at 9.5 mg/kg, po and Ro-61-8048 at 0.05 mg/kg, po drugs administered via gavage by LC-MS/MS analysis; assay type: ADME, organism-based; details: in vivo, in the assay text read “0.5 mg/kg” for “0.05 mg/kg”; how it was run: as §3
[16] = Oral bioavailability in C57BL/6N mouse treated with JM6 (containing <0.4% Ro-61-8048) at 10 mg/kg and Ro-61-8048 at 0.05 mg/kg drugs administered via gavage by LC-MS/MS analysis; assay type: ADME, organism-based; details: in vivo; how it was run: as §1
Mus musculus [17] = assay: Dose normalised AUC in C57BL/6N mouse treated with JM6 (containing <0.4% Ro-61-8048) at 9 mg/kg, po and Ro-61-8048 at 1 mg/kg, po drugs administered via gavage by LC-MS/MS analysis; assay type: ADME, organism-based; details: in vivo; how it was run: as §3
[18] = AUClast in C57BL/6N mouse treated with JM6 (containing <0.4% Ro-61-8048) at 25 mg/kg, po and Ro-61-8048 at 0.05 mg/kg, po drugs administered via gavage by LC-MS/MS analysis; assay type: ADME, organism-based; design: dose 25 mg/kg, route oral, time 0 - last; details: plasma; how it was run: as §3
Mus musculus [19] = assay: Dose normalised Cmax in C57BL/6N mouse treated with JM6 (containing <0.4% Ro-61-8048) at 25 mg/kg, po and Ro-61-8048 at 0.05 mg/kg, po drugs administered via gavage by LC-MS/MS analysis; assay type: ADME, organism-based; details: in vivo; how it was run: as §3
[20] = Hepatic extraction ratio in mouse Hepatocyte at 1 uM after 10 to 90 mins by LC-MS/MS analysis; assay type: ADME, cell-based; details: hepatocytes, read-out: ERH

Row | SMILES | Tmax [1] | efflux ratio at 1 h, 10 µM (MDR1 [2]) | AUC(0-inf) [4] | IC50 [5] | half-life [6] | Papp A→B at 1 h, 10 µM (MDR1 [7]) | Tmax [8] | hepatic extraction ratio at 1 µM [9] | AUC/dose (Mus musculus [10]) | Cmax [11] | IC50 [12] | AUC(0-t) [14] | Cmax/dose (Mus musculus [15]) | bioavailability [16] | AUC/dose (Mus musculus [17]) | AUC(0-t) [18] | Cmax/dose (Mus musculus [19]) | hepatic extraction ratio at 1 µM [20] | other results
1 | COc1ccc(S(=O)(=O)Nc2nc(-c3cccc([N+](=O)[O-])c3)cs2)cc1OC | 30 min | 3.2 | 110 µM·h | 0.022 µM | 264 min | 10 ×10⁻⁶ cm/s | 60 min | 0.8 | 100000 nM·kg·h/mg | 17 µM | 0.09 µM | 110 µM·h | 18 µM | 80% | 140000 nM·kg·h/mg | 8.4 µM·h | 16 µM | < 0.5 | efflux ratio at 1 h, 10 µM ([3]; MDCK): 0.8; Papp B→A at 1 h, 10 µM ([13]; MDCK): 13 ×10⁻⁶ cm/s
2 | COc1ccc(S(=O)(=O)Nc2nc(-c3cccc([N+](=O)[O-])c3)c(CN3CCCCC3)s2)cc1OC | 30 min | 60 | 1.1 µM·h | 7.1 µM | 42 min | 0.72 ×10⁻⁶ cm/s | 30 min | 0.67 | 130 nM·kg·h/mg | 1 µM | 20 µM | 1.1 µM·h | 0.15 µM | 13% | 130 nM·kg·h/mg | 4.8 µM·h | 0.14 µM | 0.83 | Ratio ([3]; mdck-ii, 1 h, 10 µM): 5.3; Papp ([13]; mdck-ii, 1 h, 10 µM): 0.53 ×10⁻⁶ cm/s
